Bioassay records: PubChem, The Scripps Research Institute Molecular Screening Center
CHRM4 agonist: CHRM4 agonism in calcium assay; P08173; CHO-K1 hM4/Gqi5, Fluo-8 calcium fluorescence; vehicle 0%, full acetylcholine response 100%; activation, % at 3 µM; 0.14% of 360,000 active; AID 624127;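 active = activation above the run mean over all test wells plus 3 SD, cut at about 32% in these data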;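 also: peak over basal fluorescence ratio per well then scaled between controls; 0% = DMSO wells and 100% = acetylcholine at EC100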
Target sequence (P08173 whole entry, looked up): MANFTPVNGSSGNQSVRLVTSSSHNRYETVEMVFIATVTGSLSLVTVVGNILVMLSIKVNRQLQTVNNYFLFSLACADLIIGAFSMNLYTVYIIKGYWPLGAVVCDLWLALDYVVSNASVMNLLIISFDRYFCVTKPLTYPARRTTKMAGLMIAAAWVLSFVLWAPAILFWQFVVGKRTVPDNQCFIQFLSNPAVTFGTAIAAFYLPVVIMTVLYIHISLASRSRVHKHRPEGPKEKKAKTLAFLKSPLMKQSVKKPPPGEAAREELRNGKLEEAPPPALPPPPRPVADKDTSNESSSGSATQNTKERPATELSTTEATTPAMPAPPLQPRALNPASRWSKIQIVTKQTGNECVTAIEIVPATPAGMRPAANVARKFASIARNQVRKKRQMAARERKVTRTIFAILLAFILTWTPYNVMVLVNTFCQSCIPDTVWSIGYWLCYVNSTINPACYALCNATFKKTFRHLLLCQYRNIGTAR
TAAR1 agonist: human TAAR1 agonism; CHO RD-HGA16 TAAR1, Fluo-8 calcium fluorescence; vehicle wells 0%, saturating PEA agonist 100%; activation, % at 3 µM; 0.99% of 360,000 active; Q96RJ0;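 active = activation above the mean activation of all test compounds in the run plus 3 SD, cut at about 38% in these data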
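test system = CHO RD-HGA16 cells carrying human TAAR1 plus Gα16 | schedule = 17-24 h seeding, 75 min 37 °C dye, 30 min RT | compound dosing = 3 µM single concentration | control set = DMSO and PEA EC100 | replicates = n 1 | signal = Fluo-8 fluorescence, 5 s baseline then 140 s kinetic read | measure = percent activation vs PEA EC100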
CHRM4 PAM: positive allosteric modulators of human muscarinic M4 receptor; CHO-K1 hM4/Gqi5, Fluo-8 calcium fluorescence, ACh EC20; 0% = ACh EC20, 100% = maximal ACh; activation, % at 3 µM; 0.4% of 360,000 active; P08173;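 active = activation above its plate's cutoff, the mean activation of sample wells plus 3 SD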
TAAR1 antagonist: human TAAR1 antagonism; Q96RJ0; CHO RD-HGA16 TAAR1, Fluo-8 calcium fluorescence, antagonist; inhibition, % at 3 µM; 1.5% of 360,000 active; AID 624466;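 active = inhibition above a per-plate cutoff, the mean inhibition of test compounds on that plate plus 3 SD, cut at about 49% in these data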;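 also: 0% = DMSO plus EC80 beta-PEA response and 100% = DMSO alone without agonist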
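System: CHO RD-HGA16 cells bearing hTAAR1. Reagent: EC80 β-phenethylamine stimulus. Schedule: seeding 17-24 h prior, 75-min 37 °C, 30-min RT dye loading. Signal: Fluo-8 intracellular calcium dye fluorescence, real-time kinetic reads. Read-out: % inhibition from peak post-agonist over basal fluorescence ratio. Benchmarks: vehicle wells and EC80 agonist wells. Replicates: n of 1.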
M4 antag: antagonists of human muscarinic M4 receptor (CHRM4); CHO-hM4 cells, ACh EC80, Fluo-8 calcium fluorescence; inhibition, % at 3 µM; 0.73% of 360,000 active; AID 624125;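 active = inhibition above its plate's cutoff, the mean inhibition of sample wells plus 3 SD, cut at about 27% in these data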;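 also: 0% = acetylcholine EC80 with DMSO and 100% = DMSO without agonist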
Numbers without * were called inactive; · = no result shown. A selection: hits, their analogues and other compounds. The true share with any hit is near 3%.

SMILES	CHRM4 agonist	TAAR1 agonist	CHRM4 PAM	TAAR1 antagonist	M4 antag
O=c1[nH]c2ccccc2n1C1CCN(C(c2cccc3ccccc23)c2nnnn2Cc2ccccc2)CC1 (stereo not given)	14	8	-13	50*	24
CCC(CO)(C(=O)OC1C[N+]2(C)CCC1CC2)c1ccccc1 (stereo not given)	-1	1	-25	20	99*
COC(=O)C1C(c2ccc(Cl)cc2)CC2CCC1N2C (stereo not given)	·	2	·	-14	·
COC(=O)[C@@H]1N=C(c2ccc(OC)cc2)O[C@]12C(=O)N(C)c1cccc(Cl)c12	2	8	6	-15	0
C[N+]1(C)C2CCC1CC(OC(=O)C(CO)c1ccccc1)C2 (stereo not given)	2	7	-26	-25	98*
CC(=O)OC1C(O)C2=C3C4(C)C1C(C)(C)C(=O)CC4C3(O)C(OC(C)=O)C1(CC1C)C2=O (stereo not given)	1	1	1	0	-4
O=C1NC(=S)SC1=Cc1ccc(N(CCCl)CCCl)cc1	4	11	6	19	7
c1ccc2oc(-c3ccc4c(c3)CNCc3cnnn3-4)cc2c1	7	7	3	-4	-3
Cc1cc(N2CCNC[C@H]2C)ccc1N1CC[C@@H](O)C1	·	3	·	-16	·
Cc1cc(N2CCNC[C@H]2C)ccc1N1CCN[C@H](C)C1	·	1	·	-25	·
CC1CCC(NCC(O)c2ccccc2)CC1 (stereo not given)	1	1	3	-4	-1
O=C(O)C(Br)Br	·	1	·	-3	·
Cc1cccc(C)c1-n1nnnc1C(c1ccccc1OC(F)(F)F)N1CCC(n2c(=O)[nH]c3ccccc32)CC1 (stereo not given)	0	4	6	-29	-17
COc1cccc(C(c2nnnn2-c2ccc3c(c2)OCCO3)N2CCC(n3c(=O)[nH]c4ccccc43)CC2)c1OC (stereo not given)	23	51*	-10	79*	13
O=[N+]([O-])c1ccc(NCc2ccc(Cl)cc2)c2ccncc12	2	16	1	-1	-1
CN1CCCC(C(O)(c2ccccc2)c2ccccc2)C1 (stereo not given)	1	9	-18	-1	-11
O=C(NCCN1CCC2(CC1)C(=O)NCN2c1ccccc1)c1cccc2c1-c1ccccc1C2=O	·	2	·	-7	·
Cc1cc2c(C(F)(F)F)cc(=O)oc2c2c1NCCC2	1	15	10	1	-3
C=CCN1CC[C@]23c4c5ccc(O)c4OC2C(=O)CC[C@@]3(O)[C@H]1C5 (stereo not given in full)	·	1	·	-8	·
COC(=O)C1=C(c2ccc(OC(F)(F)F)cc2)C[C@@H]2CC[C@H]1N2C(=O)N1CCc2cc(OC)c(OC)cc2C1	·	-2	·	-11	·
COc1ccc(-n2nnnc2C(c2ccccc2)N2CCC(n3c(=O)[nH]c4ccccc43)CC2)cc1 (stereo not given)	19	14	-12	67*	25
CCCCn1nnnc1C(CC)N1CCC2(CC1)C(=O)NCN2c1ccccc1 (stereo not given)	7	3	2	-2	-19
O=[N+]([O-])c1ccccc1CNCCc1ccc(F)cc1	2	36	-3	-7	-2
CC[N+]12CCC(CC1)C(C(O)(c1ccccc1)c1ccccc1)C2 (stereo not given)	0	0	-44	3	72*
COc1ccc(CNCCc2ccc(Cl)cc2Cl)cc1	0	5	0	-2	-5
SMILES	CHRM4 agonist	TAAR1 agonist	CHRM4 PAM	TAAR1 antagonist	M4 antag
CC(C)[N+]12CCC(CC1)C(C(O)(c1ccccc1)c1ccccc1)C2 (stereo not given)	-1	7	-15	-17	54*
O=C(c1ccc(Cl)cc1)C1CCCN(Cc2ccc3c(c2)OCCO3)C1 (stereo not given)	2	9	-15	12	4
O=C1NC(=O)C(=Cc2ccc(SC3CCCCC3)o2)C(=O)N1	1	30	4	59*	7
CCOC(=O)C1=C(C(=O)OCC)C2(c3ccccc3)c3ccccc3C1(C)N2C (stereo not given)	·	0	·	-40	·
C[N+]1([O-])[C@@H]2CC(OC(=O)[C@H](CO)c3ccccc3)C[C@H]1[C@@H]1O[C@@H]12 (stereo not given in full)	2	2	-17	6	99*
CC1C2Cc3ccc(O)cc3C1(C)CCN2CC1CC1 (stereo not given)	·	1	·	12	·
O=c1[nH]c2ccccc2n1C1CCN(C(CCc2ccccc2)c2nnnn2C2CCCC2)CC1 (stereo not given)	21	16	-8	56*	17
O=c1[nH]c2ccccc2n1C1CCN(C(c2ccccc2OC(F)(F)F)c2nnnn2-c2ccc3c(c2)OCCO3)CC1 (stereo not given)	18	12	-6	52*	15
CN(CCc1ccccc1)Cc1ccccc1[N+](=O)[O-]	1	5	10	-1	-4
COc1ccc(-n2nnnc2C(c2cccc(OC)c2OC)N2CCC(n3c(=O)[nH]c4ccccc43)CC2)cc1 (stereo not given)	18	13	-8	56*	18
C[C@H](CO)N1C[C@H](C)[C@@H](CN(C)C(=O)Oc2ccc3ccccc3c2)OCc2cn(nn2)CCCC1=O	0	1	1	-9	-5
COc1ccc(C(c2nnnn2C(C)(C)C)N2CCC3(CC2)C(=O)NCN3c2ccccc2)cc1 (stereo not given)	-2	4	7	-42	-3
C=C1C(=O)OC2CC3(C)OC3C3OC3C3=CC(OC3=O)C12 (stereo not given)	1	2	2	8	14
C#CC[N+]1(C)[C@@H]2CC(OC(=O)C(CO)c3ccccc3)C[C@H]1C(O)C2 (stereo not given in full)	0	4	-16	4	98*
O=C(c1ccc(Cl)cc1)C1CCCN(Cc2ccc3ncccc3c2)C1 (stereo not given)	8	3	-22	-42	28*
C[N+]1(C)[C@@H]2CC[C@H]1CC(OC(=O)C(CO)c1ccccc1)C2 (stereo not given in full)	1	0	-18	4	99*
CNCCCc1ccccc1	0	43*	3	3	-2
Cc1ccc(C(O)(c2ccc(C)c(C)c2)C2CN3CCC2CC3)cc1C (stereo not given)	4	15	-2	-4	0
C[N+]12CCC(CC1)C(C(O)(c1cccc(Cl)c1)c1cccc(Cl)c1)C2 (stereo not given)	0	0	-15	-8	87*
